Measured values published in the M2OR odorant receptor database.

Legend:
Conditions in all cases: stereoisomer not certain
OR10G2 (Homo sapiens) = biological target: T1, OR10G2 (Homo sapiens) (UniProt Q8NGC3)
T1 sequence (whole entry): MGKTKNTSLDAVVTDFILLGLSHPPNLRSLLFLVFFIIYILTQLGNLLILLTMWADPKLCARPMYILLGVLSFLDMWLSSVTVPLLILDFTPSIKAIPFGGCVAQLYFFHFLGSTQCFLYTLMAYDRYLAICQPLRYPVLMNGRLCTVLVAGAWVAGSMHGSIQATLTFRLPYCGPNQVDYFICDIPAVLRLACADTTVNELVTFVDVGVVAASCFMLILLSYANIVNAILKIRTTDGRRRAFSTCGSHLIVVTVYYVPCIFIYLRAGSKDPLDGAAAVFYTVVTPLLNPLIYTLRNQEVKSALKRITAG
Outline: (§1)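 Whether a receptor–molecule pair is responsive (active) rests on the original authors' judgment that its measured signal was statistically different from baseline. Pairs without that judgment are non-responsive (inactive). Sources used varied assay methods, commonly transient luciferase assays in mammalian cell lines.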

OR10G3 (Homo sapiens) = biological target: T2, OR10G3 (Homo sapiens) (UniProt Q8NGC4)
T2 sequence (whole entry): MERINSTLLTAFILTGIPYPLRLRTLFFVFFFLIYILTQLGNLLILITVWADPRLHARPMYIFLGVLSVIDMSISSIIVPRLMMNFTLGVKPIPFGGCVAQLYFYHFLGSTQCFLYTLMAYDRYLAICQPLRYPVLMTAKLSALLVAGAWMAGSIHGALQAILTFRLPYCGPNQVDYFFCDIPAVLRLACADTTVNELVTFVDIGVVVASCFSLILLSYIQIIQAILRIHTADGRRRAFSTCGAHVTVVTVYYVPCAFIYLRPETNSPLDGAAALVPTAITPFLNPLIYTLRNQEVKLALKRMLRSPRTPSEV
Outline: as §1

OR10G4 (Homo sapiens) = biological target: T3, OR10G4 (Homo sapiens) (UniProt Q8NGN3)
T3 sequence (whole entry): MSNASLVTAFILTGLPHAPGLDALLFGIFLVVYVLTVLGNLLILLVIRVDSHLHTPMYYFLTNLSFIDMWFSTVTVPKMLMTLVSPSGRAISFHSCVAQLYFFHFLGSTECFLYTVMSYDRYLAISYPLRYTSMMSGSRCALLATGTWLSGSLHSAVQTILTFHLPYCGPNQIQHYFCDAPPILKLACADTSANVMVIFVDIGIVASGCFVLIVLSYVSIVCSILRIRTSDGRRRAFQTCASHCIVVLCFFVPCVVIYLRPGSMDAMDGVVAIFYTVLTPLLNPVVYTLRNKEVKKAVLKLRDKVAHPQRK
Outline: as §1

OR10G6 (Homo sapiens) = biological target: T4, OR10G6 (Homo sapiens) (UniProt Q8NH81)
T4 sequence (whole entry): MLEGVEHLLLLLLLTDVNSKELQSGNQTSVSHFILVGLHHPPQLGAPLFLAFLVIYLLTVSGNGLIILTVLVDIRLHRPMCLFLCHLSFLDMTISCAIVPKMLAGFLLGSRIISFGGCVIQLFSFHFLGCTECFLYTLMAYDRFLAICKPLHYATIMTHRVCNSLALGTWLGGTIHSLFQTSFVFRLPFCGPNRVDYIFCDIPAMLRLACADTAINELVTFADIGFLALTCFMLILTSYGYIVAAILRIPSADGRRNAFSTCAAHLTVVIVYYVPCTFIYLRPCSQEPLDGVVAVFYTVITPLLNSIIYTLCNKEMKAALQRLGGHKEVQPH
Outline: as §1

OR10G7 (Homo sapiens) = biological target: T5, OR10G7 (Homo sapiens) (UniProt Q8NGN6)
T5 sequence (whole entry): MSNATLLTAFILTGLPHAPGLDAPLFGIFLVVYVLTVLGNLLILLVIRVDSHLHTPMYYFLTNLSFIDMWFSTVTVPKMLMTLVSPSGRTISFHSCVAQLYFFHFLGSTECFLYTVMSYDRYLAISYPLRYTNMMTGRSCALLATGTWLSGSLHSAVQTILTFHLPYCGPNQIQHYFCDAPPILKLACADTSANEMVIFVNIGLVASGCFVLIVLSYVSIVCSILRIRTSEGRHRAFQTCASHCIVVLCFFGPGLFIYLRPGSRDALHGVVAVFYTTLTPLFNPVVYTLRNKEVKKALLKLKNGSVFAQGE
Outline: as §1

OR10G8 (Homo sapiens) = biological target: T6, OR10G8 (Homo sapiens) (UniProt Q8NGN5)
T6 sequence (whole entry): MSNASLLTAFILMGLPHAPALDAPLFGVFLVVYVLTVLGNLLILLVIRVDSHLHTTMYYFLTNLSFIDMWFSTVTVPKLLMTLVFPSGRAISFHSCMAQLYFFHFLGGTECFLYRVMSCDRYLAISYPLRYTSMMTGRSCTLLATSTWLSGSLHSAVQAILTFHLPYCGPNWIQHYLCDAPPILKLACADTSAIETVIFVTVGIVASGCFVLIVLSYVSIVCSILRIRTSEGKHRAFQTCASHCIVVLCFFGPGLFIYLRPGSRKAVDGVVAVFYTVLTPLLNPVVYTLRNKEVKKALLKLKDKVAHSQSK
Outline: as §1

OR10G9 (Homo sapiens) = biological target: T7, OR10G9 (Homo sapiens) (UniProt Q8NGN4)
T7 sequence (whole entry): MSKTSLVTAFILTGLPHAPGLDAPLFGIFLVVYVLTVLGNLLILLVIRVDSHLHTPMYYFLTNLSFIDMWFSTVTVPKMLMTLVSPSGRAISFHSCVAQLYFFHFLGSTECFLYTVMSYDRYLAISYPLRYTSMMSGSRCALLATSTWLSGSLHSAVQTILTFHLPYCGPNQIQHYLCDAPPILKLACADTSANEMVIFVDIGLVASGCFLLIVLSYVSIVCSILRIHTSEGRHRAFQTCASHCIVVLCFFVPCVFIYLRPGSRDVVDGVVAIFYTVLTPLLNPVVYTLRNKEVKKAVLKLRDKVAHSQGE
Outline: as §1

OR10H1 (Homo sapiens) = biological target: T8, OR10H1 (Homo sapiens) (UniProt Q9Y4A9)
T8 sequence (whole entry): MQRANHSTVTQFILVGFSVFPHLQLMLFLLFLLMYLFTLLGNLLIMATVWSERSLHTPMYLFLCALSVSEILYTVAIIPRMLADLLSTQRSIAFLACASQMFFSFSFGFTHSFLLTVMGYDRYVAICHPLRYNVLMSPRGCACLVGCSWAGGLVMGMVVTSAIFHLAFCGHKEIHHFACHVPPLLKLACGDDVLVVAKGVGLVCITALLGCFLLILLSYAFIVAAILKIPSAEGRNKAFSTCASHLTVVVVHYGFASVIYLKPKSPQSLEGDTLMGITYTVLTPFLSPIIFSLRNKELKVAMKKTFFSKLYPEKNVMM
Outline: as §1

OR10H2 (Homo sapiens) = biological target: T9, OR10H2 (Homo sapiens) (UniProt O60403)
T9 sequence (whole entry): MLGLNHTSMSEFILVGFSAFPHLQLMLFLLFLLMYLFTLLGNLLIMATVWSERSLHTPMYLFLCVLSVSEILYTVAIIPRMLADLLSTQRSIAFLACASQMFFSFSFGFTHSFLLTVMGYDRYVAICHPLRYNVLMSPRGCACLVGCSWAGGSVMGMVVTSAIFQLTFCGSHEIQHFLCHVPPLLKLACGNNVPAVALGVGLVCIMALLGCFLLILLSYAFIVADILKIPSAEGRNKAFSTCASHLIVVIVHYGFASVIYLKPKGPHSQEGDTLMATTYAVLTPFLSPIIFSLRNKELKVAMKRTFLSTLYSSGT
Outline: as §1

OR10H3 (Homo sapiens) = biological target: T10, OR10H3 (Homo sapiens) (UniProt O60404)
T10 sequence (whole entry): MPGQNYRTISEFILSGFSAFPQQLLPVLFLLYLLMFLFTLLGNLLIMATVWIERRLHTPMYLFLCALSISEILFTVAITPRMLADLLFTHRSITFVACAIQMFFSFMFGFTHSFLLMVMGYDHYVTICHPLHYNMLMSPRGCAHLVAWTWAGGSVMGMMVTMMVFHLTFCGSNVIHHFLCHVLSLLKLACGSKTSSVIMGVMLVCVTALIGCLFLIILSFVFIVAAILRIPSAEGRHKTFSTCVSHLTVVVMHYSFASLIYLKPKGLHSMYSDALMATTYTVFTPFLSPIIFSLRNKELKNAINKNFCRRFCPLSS
Outline: as §1

OR10H4 (Homo sapiens) = biological target: T11, OR10H4 (Homo sapiens) (UniProt Q8NGA5)
T11 sequence (whole entry): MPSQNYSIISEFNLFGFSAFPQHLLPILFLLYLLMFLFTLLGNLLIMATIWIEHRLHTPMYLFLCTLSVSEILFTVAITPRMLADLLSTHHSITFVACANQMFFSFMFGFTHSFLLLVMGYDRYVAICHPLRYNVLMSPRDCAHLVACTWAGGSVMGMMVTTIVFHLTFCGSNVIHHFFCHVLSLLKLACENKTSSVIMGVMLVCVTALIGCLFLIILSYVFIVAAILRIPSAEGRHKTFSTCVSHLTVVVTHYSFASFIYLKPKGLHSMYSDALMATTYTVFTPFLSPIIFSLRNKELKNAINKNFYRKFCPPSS
Outline: as §1

OR10H5 (Homo sapiens) = biological target: T12, OR10H5 (Homo sapiens) (UniProt Q8NGA6)
T12 sequence (whole entry): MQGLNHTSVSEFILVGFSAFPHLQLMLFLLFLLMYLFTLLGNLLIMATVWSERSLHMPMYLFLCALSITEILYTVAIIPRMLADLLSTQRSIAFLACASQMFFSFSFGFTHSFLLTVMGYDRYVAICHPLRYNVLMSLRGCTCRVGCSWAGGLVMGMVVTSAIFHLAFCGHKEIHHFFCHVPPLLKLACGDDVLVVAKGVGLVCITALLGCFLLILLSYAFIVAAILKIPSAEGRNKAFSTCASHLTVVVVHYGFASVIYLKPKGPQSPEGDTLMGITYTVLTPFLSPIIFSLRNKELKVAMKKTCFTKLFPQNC
Outline: as §1

OR10J1 (Homo sapiens) = biological target: T13, OR10J1 (Homo sapiens) (UniProt P30954)
T13 sequence (whole entry): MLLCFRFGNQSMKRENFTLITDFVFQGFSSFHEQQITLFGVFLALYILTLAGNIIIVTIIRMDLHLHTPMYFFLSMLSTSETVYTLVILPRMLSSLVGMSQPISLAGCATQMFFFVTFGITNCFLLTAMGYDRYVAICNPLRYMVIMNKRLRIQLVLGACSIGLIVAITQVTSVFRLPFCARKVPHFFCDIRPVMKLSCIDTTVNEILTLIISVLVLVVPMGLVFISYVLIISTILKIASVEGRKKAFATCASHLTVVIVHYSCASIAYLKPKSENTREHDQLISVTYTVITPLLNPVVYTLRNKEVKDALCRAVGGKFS
Outline: as §1

OR10J3 (Homo sapiens) = biological target: T14, OR10J3 (Homo sapiens) (UniProt Q5JRS4)
T14 sequence (whole entry): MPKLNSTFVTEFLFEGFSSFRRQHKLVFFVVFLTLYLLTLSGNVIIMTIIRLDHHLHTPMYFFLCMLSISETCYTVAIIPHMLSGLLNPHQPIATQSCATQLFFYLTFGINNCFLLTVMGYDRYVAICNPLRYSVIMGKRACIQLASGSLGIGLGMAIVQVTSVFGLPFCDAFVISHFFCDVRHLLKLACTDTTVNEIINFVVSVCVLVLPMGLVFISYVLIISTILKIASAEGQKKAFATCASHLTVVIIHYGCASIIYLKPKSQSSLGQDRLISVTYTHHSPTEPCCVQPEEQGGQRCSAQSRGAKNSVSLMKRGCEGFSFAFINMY
Outline: as §1

OR10J5 (Homo sapiens) = biological target: T15, OR10J5 (Homo sapiens) (UniProt Q8NHC4)
T15 sequence (whole entry): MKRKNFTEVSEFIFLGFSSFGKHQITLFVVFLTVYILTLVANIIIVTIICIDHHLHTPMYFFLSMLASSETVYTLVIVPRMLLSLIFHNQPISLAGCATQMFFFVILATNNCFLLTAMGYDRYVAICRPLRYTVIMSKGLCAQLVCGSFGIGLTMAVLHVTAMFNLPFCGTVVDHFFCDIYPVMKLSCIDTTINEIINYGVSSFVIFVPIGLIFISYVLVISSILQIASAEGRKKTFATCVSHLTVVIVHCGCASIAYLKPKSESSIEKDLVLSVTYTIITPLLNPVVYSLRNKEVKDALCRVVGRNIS
Outline: as §1

OR10K1 (Homo sapiens) = biological target: T16, OR10K1 (Homo sapiens) (UniProt Q8NGX5)
T16 sequence (whole entry): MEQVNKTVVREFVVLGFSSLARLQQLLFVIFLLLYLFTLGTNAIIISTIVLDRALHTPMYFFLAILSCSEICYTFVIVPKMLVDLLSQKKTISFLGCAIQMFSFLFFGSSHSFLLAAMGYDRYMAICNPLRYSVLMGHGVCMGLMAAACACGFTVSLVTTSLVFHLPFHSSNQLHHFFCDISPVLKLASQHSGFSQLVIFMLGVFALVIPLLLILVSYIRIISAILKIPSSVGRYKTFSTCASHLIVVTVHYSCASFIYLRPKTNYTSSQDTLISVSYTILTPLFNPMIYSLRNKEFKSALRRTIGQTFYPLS
Outline: as §1

OR10P1 (Homo sapiens) = biological target: T17, OR10P1 (Homo sapiens) (UniProt Q8NGE3)
T17 sequence (whole entry): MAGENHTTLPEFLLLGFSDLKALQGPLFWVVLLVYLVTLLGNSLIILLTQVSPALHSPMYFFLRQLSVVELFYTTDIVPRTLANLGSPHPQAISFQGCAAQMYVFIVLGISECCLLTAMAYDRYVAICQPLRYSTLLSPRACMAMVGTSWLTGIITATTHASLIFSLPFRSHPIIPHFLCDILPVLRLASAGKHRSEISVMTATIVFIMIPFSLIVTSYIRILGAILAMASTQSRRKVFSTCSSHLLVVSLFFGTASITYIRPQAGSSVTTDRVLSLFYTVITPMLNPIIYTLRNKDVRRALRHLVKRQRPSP
Outline: as §1

OR10Q1 (Homo sapiens) = biological target: T18, OR10Q1 (Homo sapiens) (UniProt Q8NGQ4)
T18 sequence (whole entry): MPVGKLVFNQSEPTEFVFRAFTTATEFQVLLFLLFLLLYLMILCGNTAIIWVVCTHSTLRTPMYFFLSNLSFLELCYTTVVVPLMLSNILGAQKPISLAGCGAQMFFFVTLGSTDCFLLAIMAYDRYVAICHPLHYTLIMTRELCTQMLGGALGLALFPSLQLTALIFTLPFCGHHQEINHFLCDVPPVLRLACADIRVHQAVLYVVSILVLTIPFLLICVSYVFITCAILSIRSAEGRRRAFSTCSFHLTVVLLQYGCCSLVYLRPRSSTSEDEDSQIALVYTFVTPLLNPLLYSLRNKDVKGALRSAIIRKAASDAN
Outline: as §1

Measured: odorant receptor agonist call;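 also: active if original authors judged signal statistically different from baseline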

CCCC(S)CCOC(C)=O (centres undefined)
inactive: all assays above

CCCCOC(=O)C(C)OC(=O)CCC (centres undefined)
inactive: OR10J5 (Homo sapiens)
